Experiments:
[1] = target: Hypoxia-inducible factor 1-alpha (Homo sapiens, UniProt Q16665); assay: Inhibition of hypoxia-induced HIF1alpha protein accumulation in human Hep3B cells treated for 30 mins measured after 12 hrs by Western blot analysis; type: functional, cell-based, Hep 3B2; settings: for inhibition: Hep 3B2
Procedure, shortened: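 Hep3B cells (DMEM, 10% FBS, 37 °C) were pretreated with a range of compound concentrations for 30 min, then kept 12 h under normoxia or hypoxia (1% O2, 94% N2, 5% CO2, 37 °C). HIF-1α was detected by western blot with a mouse monoclonal anti-HIF-1α antibody. Topoisomerase-1 was probed as the loading control.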

[2] = Inhibition of NF-kappaB activity in human HeLa cells by SEAP reporter assay; type: cell-based
Procedure, shortened: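 HeLa cells grown in DMEM with 10% FBS and penicillin/streptomycin at 37 °C, 5% CO2. NF-κB activity read by a secreted alkaline phosphatase (SEAP) reporter, with celastrol as positive control. Values are IC50s, mean ± SD from three experiments.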

Hep 3B2 = assay: Inhibition of hypoxia-induced VEGF protein secretion in human Hep3B cells after 16 hrs by ELISA; type: functional, cell-based
Procedure, shortened: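 Hep3B cells were seeded at 2 × 10^5 per well and exposed to a range of concentrations for 16 h under normoxia or hypoxia (1% O2, 5% CO2, 37 °C). VEGF in the culture supernatant was quantified with a DuoSet sandwich ELISA. 17-DMAG served as positive control. IC50s are mean ± SD from three experiments.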

[3] = Cytotoxicity against human Hep3B cells after 24 hrs by MTT assay; type: cell-based; settings: hep 3b2, 24 h
[4] = Inhibition of hypoxia-induced HIF1alpha protein accumulation in human Hep3B cells treated for 30 mins measured after 12 hrs by Western blot analysis; settings: hep 3b2

Structure (SMILES) | IC50 [1] [µM] | inhibition [1] | IC50 [2] [µM] | IC50 (Hep 3B2) [µM] | Activity [3] | IC50 [4] [µM]
COc1cc(/C=C/c2ccc(OC)c(O)c2)oc(=O)c1 | 0.81 | Dose-dependent effect | 0.4 | 1.04 | Non-toxic | –
CC(=O)OC(C)(C)/C=C/C(=O)[C@](C)(O)[C@H]1[C@H](O)C[C@@]2(C)[C@@H]3CC=C4[C@H](C[C@H](O)C(=O)C4(C)C)[C@]3(C)C(=O)C[C@]12C [CUCURBITACIN B] | – | Dose-dependent effect | 0.061 | 0.31 | – | –
COc1cc(O)cc2c1/C(=C\c1ccc(O)cc1)C(=O)O2 | 0.69 | Dose-dependent effect | 0.56 | 0.93 | Non-toxic | –
CC(=O)OC(C)(C)/C=C/C(=O)[C@](C)(O)[C@H]1[C@H](O)C[C@@]2(C)[C@@H]3CC=C4[C@@H](C[C@H](O)C(=O)C4(C)C)[C@]3(C)C(=O)C[C@]12C [CUCURBITACIN B] | 0.27 | – | – | – | Non-toxic | –
CO[C@H]1/C=C\C=C(/C)C(=O)NC2=CC(=O)C(NCCN(C)C)=C(C[C@@H](C)C[C@H](OC)[C@H](O)[C@@H](C)/C=C(\C)[C@@H]1OC(N)=O)C2=O [ALVESPIMYCIN] | – | – | – | – | – | 0.057
CC1=C(O)C(=O)C=C2C1=CC=C1[C@@]2(C)CC[C@@]2(C)[C@@H]3C[C@](C)(C(=O)O)CC[C@]3(C)CC[C@]12C [CELASTROL] | – | – | 0.15 | – | – | –
CC1=CC(=O)CC(C)(C)[C@@]1(O)/C=C/[C@@H](C)O [BLUMENOL A] | 15.8 | – | 12.3 | 26.2 | Non-toxic | –
